Test results published in paper PMC9587871 (Asian Pacific Journal of Cancer Prevention : APJCP, 2022).
Values joined by “and” are separate entries in the source; they are usually repeats but may differ in a detail not shown here. Equal entries are not always repeated. Where two headings read alike, the source gives them in different places.

Key:
[1] = tested on: breast MCF7 cancer cell line; assay: SRB antiproliferative assay, MCF7; format: cell-based
[2] = tested on: colorectal HT29 cancer cell line; assay: SRB antiproliferative assay, HT29; format: cell-based
[3] = tested on: Leukaemia K562 cancer cell line; assay: SRB antiproliferative assay, K562; format: cell-based
[4] = DPPH radical scavenging assay; conditions: 30 minutes incubations; n=4
[5] = tested on: LPS-induced NO production in RAW 264.7 macrophages (Nitric oxide synthase); assay: Griess assay of LPS-induced NO production in RAW 264.7 macrophages; format: cell-based; conditions: read-out: NOS- IC50 value, LPS-prompted RAW264.7 macrophages, 24h incubations, n=4
In short: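 LPS-stimulated RAW264.7 macrophages exposed to the test compound; NO read by Griess assay. IC50 calculated within the tested dose range. Indomethacin used as reference. Data are mean ± SD of 4 independent replicates.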

Structure (SMILES): N.N.[Cl][Pt][Cl] [Cisplatin]
- IC50 ([1]; read-out: Cytotoxicity (as of %Control) IC50 value, MCF7, 72 h incubations, n=4): 28.1 ± 4.4 µM
- IC50 ([1]; read-out: Cytotoxicity (as of %Control) IC50 value, MCF7, 72 h incubations, n=4, listed as cisplatin): 28 µM
- IC50 ([2]; read-out: Cytotoxicity (as of %Control) IC50 value, HT29, 72 h incubations, n=4): 45.1 ± 7.9 µM
- IC50 ([2]; read-out: Cytotoxicity (as of %Control) IC50 value, HT29, 72 h incubations, n=4, listed as cisplatin): 45 µM
- IC50 ([3]; read-out: Cytotoxicity (as of %Control) IC50 value, K562, 72 h incubations, n=4, NI is lack of cytotoxicity within the tested 0.1-200 μg/mL range): 180 ± 21 µM
- IC50 ([3]; read-out: Cytotoxicity (as of %Control) IC50 value, K562, 72 h incubations, n=4, NI is lack of cytotoxicity within the tested 0.1-200 μg/mL range, listed as cisplatin): 180 µM

Structure (SMILES): O=C1O[C@H]([C@@H](O)CO)C(O)=C1O [Ascorbic acid]
- DPPH radical scavenging IC50 value [4]: (21.83±1.10) μg/mL

Structure (SMILES): COc1ccc2c(c1)c(CC(=O)O)c(C)n2C(=O)c1ccc(Cl)cc1 [Indomethacin]
- IC50 ([5]; Mus musculus, RAW264.7, 24 h): 120 µM and 42.8 µg/mL
- IC50 [5]: 119 ± 3.02 µM
